# High-throughput results as filed in PubChem.
# T cruzi HTS: inhibitors of intracellular Trypanosoma cruzi | intracellular Trypanosoma cruzi in host cells, plate reader | activity score (inhibition), % at 5.01 µM | AID 651903 | 4.9% of 22,000 active; in the data active means activity score above about 55%;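 further: parasites and compound incubated about four days before reading; 0% = median of neutral control wells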
# INS-1E rescue: rescue of cytokine-induced death in INS-1E beta cells; INS-1E cytokine-induced death, ATP luminescence, 48 h; normalised: neutral wells 0, positive control 100; protection from cytokine-induced ATP loss, % at 10 µM; 0.1% of 20,000 active; AID 488910;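 active means mean replicate protection from cytokine-induced ATP loss at least 50% and at least 75% of replicates each reaching 50%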
#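 Test system: INS-1E rat cells | Quantity: 8000 cells per well | Medium: Phenol-red-free RPMI with 5% fetal bovine serum | Reagent: Cytokine cocktail of IFN-γ, TNF-α and IL-1β | Doses: One compound concentration, pin transfer | Timing: 48 h co-treatment, 10 min post-lysis read | Technique: Luminescent ATP assay (CellTiter-Glo)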
# A1 apoptosis 2: compounds inhibiting A1, read as caspase activation | MEF A1-2A-BIM cells, caspase-Glo luminescence, 3 h; percent of clofoctol response, DMSO zero | caspase activation, % (no concentration beside the values) | 24,000 tested, under 10 active; in the data active means caspase activation above about 5.9%
#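 Material: A1-2A-BIM-expressing MEF cells. Buffer or medium: RPMI-1640 plus 10% FBS. Incubation: cells settled overnight, compound exposure 3 h at 37 °C, 5% CO2. Signal: Caspase-Glo 3/7 luminescence, 1 h at room temperature.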
# * = called active by the depositor; . = no result given. The sample as a whole holds a higher share of hits than the screen did.
SMILES,T cruzi HTS,INS-1E rescue,A1 apoptosis 2
C[C@@H]1CN([C@@H](C)CO)C(=O)c2cccc(NC(=O)Nc3ccc(C(F)(F)F)cc3)c2O[C@@H]1CN(C)C(=O)Nc1cccc2ccccc12,-27,-59,0
C[C@@H]1CN([C@@H](C)CO)C(=O)c2cccc(NC(=O)Nc3ccc4c(c3)OCO4)c2O[C@@H]1CN(C)C(=O)Nc1ccc(C(F)(F)F)cc1,-28,4,1
C[C@@H]1CN([C@H](C)CO)C(=O)c2cccc(NC(=O)c3nc4ccccc4s3)c2O[C@H]1CN(C)Cc1ccc(-c2ccccc2)cc1,47,-20,-2
C[C@H](CO)N1C[C@H](C)[C@@H](CN(C)CC2CCCCC2)Oc2c(NC(=O)c3nc4ccccc4s3)cccc2C1=O,64*,-41,.
C[C@@H]1CN([C@@H](C)CO)C(=O)c2cc(N(C)C)ccc2O[C@@H]1CN(C)Cc1ccc(Cl)c(Cl)c1,64*,-11,.
Cc1noc(C)c1S(=O)(=O)Nc1ccc2c(c1)CC(=O)N([C@@H](C)CO)C[C@H](C)[C@H](CN(C)Cc1ccc(Cl)c(Cl)c1)O2,55,-25,.
C[C@H]1CN([C@@H](C)CO)C(=O)CCCn2nncc2CO[C@H]1CN(C)C(=O)Nc1cccc2ccccc12,-11,6,0
C[C@@H]1CN([C@@H](C)CO)C(=O)Cc2cc(NC(=O)Nc3ccc(F)cc3)ccc2O[C@@H]1CN(C)Cc1ccc(Cl)c(Cl)c1,67*,1,0
C[C@@H]1CN([C@@H](C)CO)C(=O)CCCn2cc(nn2)CO[C@@H]1CN(C)CC1CCCCC1,-4,.,.
O=C(CCCCC(=O)N/N=C/c1ccc(-c2ccccc2)c(F)c1)NO,20,60*,.
COc1ccc(NC(=O)Nc2cccc3c2O[C@@H](CN(C)Cc2ccc(C(=O)Nc4ccccc4N)cc2)[C@@H](C)CN([C@H](C)CO)C3=O)cc1,.,.,-1
C[C@@H]1CN([C@H](C)CO)C(=O)c2cccc(NC(=O)Nc3ccccc3)c2O[C@H]1CN(C)Cc1ccc(C(=O)Nc2ccccc2N)cc1,76*,4,2
C[C@@H]1CCCCO[C@@H](CN(C)Cc2ccc(Cl)c(Cl)c2)[C@H](C)CN([C@H](C)CO)C(=O)c2cc(NC(=O)Cc3ccccc3)ccc2O1,.,.,0
C[C@H]1CN([C@@H](C)CO)C(=O)c2cc(NC(=O)C3CCCCC3)ccc2O[C@H]1CN(C)Cc1ccc(C(=O)Nc2ccccc2N)cc1,48,7,.
Cc1ccc(S(=O)(=O)Nc2cccc3c2O[C@H](CN(C)Cc2ccc(Oc4ccccc4)cc2)[C@@H](C)CN([C@@H](C)CO)C3=O)cc1,24,0,.
C[C@H](CO)N1C[C@H](C)[C@H](CN(C)C(=O)NC2CCCCC2)Oc2ncc(-c3ccc(F)cc3)cc2C1=O,-8,.,.
C[C@H](CO)N1C[C@H](C)[C@H](CN(C)C(=O)Nc2cccc3ccccc23)Oc2ncc(-c3cccc(F)c3)cc2C1=O,32,.,0
C[C@H](CO)N1C[C@H](C)[C@@H](CN(C)Cc2ccccc2)Oc2ccc(NC(=O)Nc3ccc(C(F)(F)F)cc3)cc2CC1=O,.,.,0
C[C@H](CO)N1C[C@H](C)[C@H](CN(C)C(=O)Nc2cccc3ccccc23)Oc2ccc(NC(=O)Nc3ccc(F)cc3)cc2CC1=O,-6,2,0
C[C@@H]1CCCCO[C@@H](CN(C)Cc2ccc(C(F)(F)F)cc2)[C@@H](C)CN([C@H](C)CO)C(=O)c2cc(NC(=O)c3ccccc3)ccc2O1,63*,-11,.
C[C@@H]1CN([C@H](C)CO)C(=O)c2cccc(NS(C)(=O)=O)c2O[C@@H]1CN(C)Cc1ccc(C(=O)O)cc1,-20,11,.
C[C@@H]1CN([C@@H](C)CO)C(=O)c2cc(NC(=O)Nc3ccc4c(c3)OCO4)ccc2O[C@@H]1CN(C)Cc1ccc(C(=O)Nc2ccccc2N)cc1,46,4,.
C[C@H](CO)N1C[C@H](C)[C@H](CN(C)S(=O)(=O)c2ccc(F)cc2)Oc2ncc(-c3cccc(C(F)(F)F)c3)cc2C1=O,89*,.,-1
COCCCNC(=O)[C@@]1(Cc2ccccc2)N=C(c2ccc(OCCCO)cc2)O[C@H]1c1ccccc1,.,.,-1
COc1ccc(C#Cc2cnc3c(c2)C(=O)N([C@H](C)CO)C[C@H](C)[C@H](CN(C)S(=O)(=O)c2ccccc2)O3)cc1OC,37,.,-1
SMILES,T cruzi HTS,INS-1E rescue,A1 apoptosis 2
C[C@@H]1CN([C@H](C)CO)C(=O)c2cc(NC(=O)CCCN(C)C)ccc2O[C@@H]1CN(C)Cc1ccc(C(=O)O)cc1,7,0,-1
C[C@H](CO)N1C[C@H](C)[C@H](CN(C)C)Oc2ncc(-c3ccc(F)cc3)cc2C1=O,65*,.,0
COc1ccc(S(=O)(=O)Nc2ccc3c(c2)C(=O)N([C@@H](C)CO)C[C@@H](C)[C@H](CN(C)Cc2ccc(-c4ccccc4)cc2)O3)cc1,43,-36,.
C[C@H]1CN([C@@H](C)CO)C(=O)c2cccc(NC(=O)C3CCOCC3)c2O[C@@H]1CN(C)C(=O)Nc1ccccc1,-33,3,0
Cc1noc(C)c1NC(=O)Nc1ccc2c(c1)C(=O)N([C@@H](C)CO)C[C@@H](C)[C@H](CN(C)Cc1ccc3c(c1)OCO3)O2,-13,-2,.
C[C@@H]1CN([C@H](C)CO)C(=O)Cc2cc(NC(=O)Nc3ccccc3)ccc2O[C@@H]1CN(C)Cc1ccc(C(=O)Nc2ccccc2N)cc1,64*,0,-1
C[C@H]1CN([C@@H](C)CO)C(=O)Cc2cc(N(C)C)ccc2O[C@@H]1CN(C)Cc1ccc(Cl)c(Cl)c1,72*,-8,.
C[C@@H]1CN([C@H](C)CO)C(=O)c2cc(NC(=O)Cn3cnnn3)ccc2O[C@H]1CN(C)Cc1ccc(C(=O)Nc2ccccc2N)cc1,29,-12,-2
COc1ccc(S(=O)(=O)Nc2ccc3c(c2)CC(=O)N([C@H](C)CO)C[C@@H](C)[C@H](CN(C)Cc2ccc(Cl)c(Cl)c2)O3)cc1,70*,-21,.
C[C@@H]1CN([C@H](C)CO)C(=O)c2cccc(NC(=O)C3CCCCC3)c2O[C@H]1CN(C)Cc1ccc(Cl)c(Cl)c1,60*,-17,0
C[C@H](CO)N1C[C@H](C)[C@@H](CN(C)Cc2ccc(Oc3ccccc3)cc2)OCc2cnnn2CCCC1=O,83*,.,2
